Experimental findings from ChEMBL document CHEMBL1124171, “Ergolines as selective 5-HT1 agonists” (J Med Chem, 1988) are described below.

The target in experiment [1] is T1, Serotonin 1 (5-HT1) receptor (Rattus norvegicus, UniProt P28564+P30940+P19327+P28565). The experiment in a line: Binding affinity towards 5-hydroxytryptamine 1 receptor using [3H]5-HT as a radioligand from rat frontal cortex homogenates. The class given is tissue-based.
For experiment [2], the target named is Serotonin 2 (5-HT2) receptor (Rattus norvegicus, UniProt P30994+P08909+P14842). The experiment in a line: Binding affinity at 5-hydroxytryptamine 2 receptor from rat frontal cortex homogenates by [3H]-spiperone displacement. The class given is tissue-based.
Experiment [3] in a line: (§1) Ratio of affinity towards 5-HT1 to 5-HT2 receptor. Summed up: (§2)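 Frontal cortex from male Wistar rats (140–160 g), homogenate pellet in 0.05 M Tris with 10 μM pargyline and 4 mM Ca²⁺, 250–350 μg protein/sample. 5-HT1: 2 nM [³H]-5-HT, nonspecific with 10 μM 5-HT. […] Eleven concentrations, 0.1–10 000 nM, in duplicate. IC50 from curve fitting of specific binding.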
The target in experiment [4] is T1, Serotonin 1 (5-HT1) receptor. The experiment in a line: Tested for its binding affinity towards 5-hydroxytryptamine 1 receptor in rat cortical membrane homogenates using radioligand ([3H]5-HT) binding assay. The class given is cell membranes. Summed up: as §2
The test system of experiment [5] is Rattus norvegicus. The experiment is described as follows: Minimum effective dose required to suppressing (MED) 5HIAA concentration in rat when administered sc. The note with it: read-out: MED. In kind it is functional. Summed up:
(§3)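 Male Wistar rats (~150 g). Compound in dilute HCl given sc at graded doses 1 h before decapitation. Whole-brain 5-HIAA measured by LC with electrochemical detection; serum corticosterone measured spectrofluorometrically. Minimum effective dose is the lowest dose giving a significant difference from control (P < 0.05).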

Experiment [6] relates to Rattus norvegicus. The experiment in a line: Minimum effective dose required to increase (MED) corticosterone in rat serum, sc. In kind it is functional. The note with it: read-out: MED. Summed up:
as §3

Experiment [7] deals with T1, Serotonin 1 (5-HT1) receptor. The experiment in a line: Binding affinity towards 5-hydroxytryptamine 1 receptor in rat frontal cortex homogenates using [3H]5-HT as a radioligand. The class given is tissue-based. Summed up:
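Frontal cortex from male Wistar rats (140–160 g), pellet in 0.05 M Tris with 10 μM pargyline and 4 mM Ca²⁺, 250–350 μg protein/sample. 2 nM [³H]-5-HT; nonspecific binding with 10 μM 5-HT; specific binding = total minus nonspecific. Eleven test concentrations, 0.1–10 000 nM, in duplicate.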

Experiment [8] deals with Rattus norvegicus. The experiment in a line: Effect on homovanillic acid concentration in rat striatum, after 10 mg/kg sc administration. In kind it is functional. Particulars: route subcutaneous. Summed up:
(§4)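 Male Wistar rats (~150 g) were given drug or apomorphine HCl sc and decapitated 1 h later. Striatal DOPAC and HVA were quantified by LC with electrochemical detection. Results are mean ± SE, five rats/group, P < 0.05.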

Experiment [9] has as its system Rattus norvegicus. The experiment is described as follows: Effect on 3,4-dihydroxyphenylacetic acid concentration in rat striatum, after 1 mg/kg sc administration. The class given is functional. Particulars: route subcutaneous. Summed up: as §4
The test system of experiment [10] is Rattus norvegicus. The experiment is described as follows: Effect on 3,4-dihydroxyphenylacetic acid concentration in rat striatum, after 3 mg/kg sc administration. In kind it is functional. The note with it: route subcutaneous. Summed up:
as §4

Experiment [11] has as its system Rattus norvegicus. The experiment in a line: Effect on homovanillic acid concentration in rat striatum, after 3 mg/kg sc administration. Particulars: route subcutaneous. The class given is functional. Summed up: as §4
In experiment [12] the test system is Rattus norvegicus. The experiment is described as follows: Effect on homovanillic acid concentration in rat striatum, after 1 mg/kg sc administration. The note with it: route subcutaneous. The class given is functional. Summed up:
as §4

Experiment [13] relates to Rattus norvegicus. The experiment in a line: Effect on 3,4-dihydroxyphenylacetic acid concentration in rat striatum, after 10 mg/kg sc administration. Particulars: route subcutaneous. In kind it is functional. Summed up: as §4
A short description of experiment [14]: as §1. In kind it is functional. Summed up:
as §2

Experiment [15] is filed under the species Rattus norvegicus. The experiment in a line: Effect of […] on the elevation of serum corticosterone at a dose 100 ug/mL No pretreatment. In kind it is functional, organism-based. Summed up: (§5)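 Rats got p-chlorophenylalanine (300 mg/kg, ip) or no pretreatment. 24 h later, drug (0.3 mg/kg, sc, dilute HCl) or p-chloroamphetamine HCl (2.5 mg/kg, ip) was given, and rats were killed 1 h after. Serum corticosterone was measured spectrofluorometrically. Results are mean ± SE, five male Wistar rats/group.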

The species entered for experiment [16] is Rattus norvegicus. The experiment is described as follows: Effect of […] on the elevation of serum corticosterone at a dose 100 ug/mL PCPA pretreament. The class given is functional, organism-based. Summed up:
as §5

For experiment [17], the species on record is Rattus norvegicus. The experiment is described as follows: Effect of fluoxetine on the elevation of serum corticosterone at a dose 100 ug/mL, Fluoxetine pretreament. In kind it is functional, organism-based. Summed up:
(§6)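 Rats got fluoxetine HCl (10 mg/kg, ip) or no pretreatment. 16 h later, drug (0.3 mg/kg, sc, dilute HCl) or p-chloroamphetamine HCl (2.5 mg/kg, ip) was given, with decapitation 1 h after. Serum corticosterone was measured spectrofluorometrically. Results are mean ± SE, five male Wistar rats/group, P < 0.05.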

For experiment [18], the species on record is Rattus norvegicus. The experiment is described as follows: Effect of fluoxetine on the elevation of serum corticosterone at a dose 100 ug/mL, No pretreatment. In kind it is functional, organism-based. Summed up:
as §6

On to `CN1C[C@H](CO)C[C@@H]2c3cccc4[nH]cc(c34)C[C@H]21`, for which the half-maximal inhibitory concentration (IC50) (as a rule, the concentration that inhibits the measured activity by half) in [1] amounted to 120 nM; in experiment [2], 450 nM. Moreover, the Selectivity ratio in [3] was determined as 4.
For the compound `C=C1C=C2c3cccc4c3[C@@H](CN4)C[C@H]2N(C)C1`, the half-maximal inhibitory concentration (IC50) in [1] is 80 nM; in experiment [2], 3820 nM. In addition, the Selectivity ratio in experiment [3] was 48.
For `CN1C[C@H](CO)C=C2c3cccc4[nH]cc(c34)C[C@H]21`, the IC50 in experiment [4] worked out at 15 nM; in experiment [2], 160 nM. Further, in [3], the Selectivity ratio stood at 11.
On to `CC1=C[C@@H]2c3cccc4[nH]cc(c34)C[C@H]2N(C)C1` [AGROCLAVINE], for which the IC50 in experiment [4] is 140 nM; in experiment [2], 270 nM. Moreover, the Selectivity ratio in experiment [3] is 2.
Take `CN1C[C@H](CC#N)C=C2c3cccc4c3[C@@H](CN4)C[C@H]21`: the minimal effective dose in the experiment on Rattus norvegicus [5] and in the experiment on Rattus norvegicus [6] was 0.1 mg/kg throughout. Moreover, the IC50 in experiment [4] was determined as 20 nM; in experiment [2] it was 2120 nM. The Selectivity ratio in experiment [3] came to 106.
Consider `COC(=O)[C@@H]1C=C2c3cccc4c3[C@@H](CN4)C[C@H]2N(C)C1`, for which the results for the IC50 in experiment [4] and in [2] were 40 nM and 1620 nM, respectively. For the same compound, the Selectivity ratio in experiment [3] amounted to 40.
Turning to `C[C@@H]1C[C@@H]2c3cccc4c3[C@@H](CN4)C[C@H]2N(C)C1`, the 50% inhibitory concentration (IC50) is listed as 4220 nM in [2] and 390 nM in experiment [7]. Besides, the Selectivity ratio in experiment [3] is 11.
With `C=C1C=C2c3cccc4[nH]cc(c34)C[C@H]2N(C)C1`, the half-inhibitory concentration (IC50) in experiment [4] was 20 nM; in [2], 140 nM. Also, the Selectivity ratio in experiment [3] came out at 7.
Consider `CCCN1C[C@H](C)C=C2c3cccc4c3[C@@H](CN4)C[C@H]21`, for which the IC50 in [4] is 240 nM; in experiment [2], greater than 1000 nM. In addition, the Selectivity ratio in [3] is greater than 5.
In the case of `CN1C[C@H](CO)C=C2c3cccc4c3[C@@H](CN4)C[C@H]21`, the minimal effective dose was determined as 1 mg/kg with Rattus norvegicus [5] and 0.1 mg/kg in the experiment on Rattus norvegicus [6]. For the same compound, the IC50 in [1] is listed as 26 nM; in experiment [2], 2650 nM. In addition, the Selectivity ratio in [3] was determined as 102.
For `CN1CCc2cccc3c2[C@H]1Cc1ccc(O)c(O)c1-3` [APOMORPHINE], the HVA with Rattus norvegicus [8] was 0.91; in the experiment on Rattus norvegicus [11] it was 1.14; in the experiment on Rattus norvegicus [12], 1.59. The DOPAC in the experiment with Rattus norvegicus [9] was found to be 2.97; with Rattus norvegicus [10], 2.33; in the experiment with Rattus norvegicus [13], 1.73.
`CC1=C[C@@H]2c3cccc4c3[C@@H](CN4)C[C@H]2N(C)C1`: the values for the concentration for half-maximal inhibition (IC50) in experiment [2] and in experiment [7] were 1850 nM and 130 nM, respectively. Moreover, in experiment [3], the Selectivity ratio was determined as 14.
`C[C@H]1C=C2c3cccc4c3[C@@H](CN4)C[C@H]2N(C)C1`: the minimal effective dose in the experiment with Rattus norvegicus [5] was 0.001 mg/kg; in the experiment on Rattus norvegicus [6], 0.003 mg/kg. Besides, in experiment [14], the Selectivity ratio is greater than 50. For the same compound, the half-maximal inhibitory concentration (IC50) in [1] is 20 nM; in [2], greater than 1000 nM.
Take `C[C@@H]1C=C2c3cccc4[nH]cc(c34)C[C@H]2N(C)C1`: the IC50 in experiment [4] came out at 5 nM; in experiment [2] it was 110 nM. In addition, in [3], the Selectivity ratio came out at 22.
As to `CSC[C@@H]1C=C2c3cccc4c3[C@@H](CN4)C[C@H]2N(C)C1`, the minimal effective dose is 0.1 mg/kg in the experiment with Rattus norvegicus [5] and 1 mg/kg with Rattus norvegicus [6]. The IC50 in [1] came out at 20 nM; in experiment [2] it was 1330 nM. Further, in experiment [3], the Selectivity ratio was found to be 66.
Turning to `CC(N)Cc1ccc(Cl)cc1` (configuration not stated), the Serum corticosterone in the experiment listed under Rattus norvegicus [15] turned out to be 51.1 µg/mL; in the experiment filed under Rattus norvegicus [16] it was 14.9 µg/mL; in the experiment listed under Rattus norvegicus [17], 29.5 µg/mL; in the experiment listed under Rattus norvegicus [18], 69.4 µg/mL.
For `C[C@@H]1C=C2c3cccc4c3[C@H](C[C@H]2N(C)C1)CN4C`, the IC50 is 160 nM in [4] and 1250 nM in experiment [2]. The Selectivity ratio in [3] worked out at 8.
For `CN1C[C@H](CSc2ccccn2)C=C2c3cccc4c3[C@@H](CN4)C[C@H]21`, in that order: 3 nM, 110 nM and 28.
In the case of `C[C@H]1C=C2c3cccc4[nH]cc(c34)C[C@H]2N(C)C1`, the half-inhibitory concentration (IC50) was 80 nM in experiment [4] and 130 nM in experiment [2]. For the same compound, the Selectivity ratio in experiment [3] turned out to be 1.
Take `CN1C[C@H](CSc2ccccc2)C=C2c3cccc4c3[C@@H](CN4)C[C@H]21`: the half-maximal inhibitory concentration (IC50) in experiment [4] was found to be 8 nM; in experiment [2], 210 nM. Further, the Selectivity ratio in [3] worked out at 26.
